Experimental data reported in ChEMBL document CHEMBL1148421, “Novel 3,5-diaryl pyrazolines and pyrazole as low-density lipoprotein (LDL) oxidation inhibitor” (Bioorg Med Chem Lett, 2004).

Legend:
Format in all cases: functional
[1] = In vitro ability to protect human LDL against Cu2+-induced peroxidation. (concentration inhibiting 50% of the Cu2+ induced lipid peroxidation)
Summary of the method: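 Human LDL (120 µg/mL) oxidized with 10 µM CuSO4 as initiator for 4 h in the presence of compound. Lipid peroxidation read out as TBARS. IC50 is the concentration inhibiting TBARS formation by 50%.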

Homo sapiens [2] = species on record: Homo sapiens; assay: Antioxidant effect on the Cu2+-mediated oxidation andapoB-100 fragmentation in LDL after incubation with 20 uM of compound
Summary of the method: (§1)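 LDL (240 µg/mL in PBS) incubated 12 h at 37 °C with 5 µM CuSO4, with or without compound. About 2.0 µg LDL protein run on 4% SDS-PAGE and stained with Coomassie Brilliant Blue R250. ApoB-100 band quantified by densitometry as peak area (absorbance units per mm). Also reported as percent remaining apoB-100 relative to intact apoB-100 of native LDL incubated without CuSO4.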

Homo sapiens [3] = species on record: Homo sapiens; assay: Antioxidant effect on the Cu2+-mediated oxidation andapoB-100 fragmentation in LDL after incubation with 5 uM of compound; summary of the method: as §1
Homo sapiens [4] = species on record: Homo sapiens; assay: Antioxidant effect on the Cu2+-mediated oxidation andapoB-100 fragmentation in LDL after incubation with 10 uM of compound; summary of the method: as §1
Homo sapiens [5] = species on record: Homo sapiens; assay: Antioxidant effect on the Cu2+-mediated oxidation and apoB-100 fragmentation in LDL after incubation with 5 uM of compound; summary of the method: as §1
Homo sapiens [6] = species on record: Homo sapiens; assay: Antioxidant effect on the Cu2+-mediated oxidation and apoB-100 fragmentation in LDL after incubation with 20 uM of compound; summary of the method: as §1
Homo sapiens [7] = species on record: Homo sapiens; assay: Antioxidant effect on the Cu2+-mediated oxidation and apoB-100 fragmentation in LDL after incubation with 10 uM of compound; summary of the method: as §1

| Compound | IC50 [1] [nM] | also measured |
| --- | --- | --- |
| Cc1cc(C2CC(c3cc(C(C)(C)C)c(O)c(C(C)(C)C)c3)=NN2)c(C)c(C)c1O (stereo not drawn) | 600 |  |
| CC(C)(Sc1cc(C(C)(C)C)c(O)c(C(C)(C)C)c1)Sc1cc(C(C)(C)C)c(O)c(C(C)(C)C)c1 [PROBUCOL] | 600 | Area (Homo sapiens [5]): 0 AU mm-1; Area (Homo sapiens [6]): 9.22 AU mm-1; Area (Homo sapiens [7]): 4.73 AU mm-1 |
| CC(C)(C)c1cc(C2=NNC(c3cc(-c4ccccc4)c(O)c(-c4ccccc4)c3)C2)cc(C(C)(C)C)c1O (stereo not drawn) | 600 |  |
| CC(C)(C)c1cc(C2=NNC(c3ccc(O)cc3)C2)cc(C(C)(C)C)c1O (stereo not drawn) | 200 |  |
| CC(C)(C)c1cc(C2=NNC(c3ccc(O)c([N+](=O)[O-])c3)C2)cc(C(C)(C)C)c1O (stereo not drawn) | 300 |  |

Now from value to molecule, other results behind:

| IC50 [1] [nM] | Compound | also measured |
| --- | --- | --- |
| 700 | CC(C)c1cc(C2CC(c3cc(C(C)(C)C)c(O)c(C(C)(C)C)c3)=NN2)cc(C(C)C)c1O (stereo not drawn) |  |
| 100 | CC(C)(C)c1cc(C2=NNC(c3cc(C(C)(C)C)c(O)c(C(C)(C)C)c3)C2)cc(C(C)(C)C)c1O (stereo not drawn) | Area (Homo sapiens [2]): 9.97 AU mm-1; Area (Homo sapiens [3]): 5.63 AU mm-1; Area (Homo sapiens [4]): 9.26 AU mm-1 |
| 200 | COc1cc(C2CC(c3cc(C(C)(C)C)c(O)c(C(C)(C)C)c3)=NN2)ccc1O (stereo not drawn) |  |
| 300 | CC(C)(C)c1cc(C2=NNC(c3ccc(O)c(O)c3)C2)cc(C(C)(C)C)c1O (stereo not drawn) |  |
| 200 | Cc1cc(C2CC(c3cc(C(C)(C)C)c(O)c(C(C)(C)C)c3)=NN2)cc(C)c1O (stereo not drawn) |  |
| 200 | CC(C)(C)c1cc(C2=NNC(c3cc(F)c(O)c(F)c3)C2)cc(C(C)(C)C)c1O (stereo not drawn) |  |
| 700 | CC(C)(C)c1cc(-c2cc(-c3cc(C(C)(C)C)c(O)c(C(C)(C)C)c3)[nH]n2)cc(C(C)(C)C)c1O |  |
